The source made the active and inactive calls. The rule behind the calls is not given here.
Columns and labels:
[1] = biological target: T1, Glucocorticoid receptor (Homo sapiens) (UniProt P04150); experiment: Antagonist activity at glucocorticoid receptor (unknown origin) expressed in human HepG2 cells assessed as reduction in dexamethasone-induced response at 1 uM by MMTV promoter-driven luciferase reporter gene assay; format: cell-based; conditions: in the assay text read “GRE promoter-driven” for “MMTV promoter-driven”
T1 sequence (whole entry): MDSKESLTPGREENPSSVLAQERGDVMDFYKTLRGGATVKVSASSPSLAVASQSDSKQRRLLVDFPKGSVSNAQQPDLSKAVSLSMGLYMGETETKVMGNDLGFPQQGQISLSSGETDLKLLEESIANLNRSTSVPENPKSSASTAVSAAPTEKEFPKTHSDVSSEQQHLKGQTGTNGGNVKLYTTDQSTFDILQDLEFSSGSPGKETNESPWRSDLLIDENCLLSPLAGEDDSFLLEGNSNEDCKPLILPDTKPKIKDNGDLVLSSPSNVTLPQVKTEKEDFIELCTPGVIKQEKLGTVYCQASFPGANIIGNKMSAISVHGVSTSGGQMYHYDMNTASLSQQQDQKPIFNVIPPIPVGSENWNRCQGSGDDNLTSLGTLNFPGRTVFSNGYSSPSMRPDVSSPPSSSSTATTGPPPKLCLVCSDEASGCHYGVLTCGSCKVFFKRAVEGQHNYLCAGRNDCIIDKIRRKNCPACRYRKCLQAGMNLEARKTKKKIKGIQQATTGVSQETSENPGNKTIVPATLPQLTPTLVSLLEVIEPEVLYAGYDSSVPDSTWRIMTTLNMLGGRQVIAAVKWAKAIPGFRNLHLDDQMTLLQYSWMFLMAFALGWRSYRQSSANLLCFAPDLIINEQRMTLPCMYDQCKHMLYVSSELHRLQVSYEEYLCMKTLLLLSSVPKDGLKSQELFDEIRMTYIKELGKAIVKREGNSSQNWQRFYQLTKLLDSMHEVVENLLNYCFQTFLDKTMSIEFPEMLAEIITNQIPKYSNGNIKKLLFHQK
Procedure, shortened: (§1)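 HepG2 in phenol red-free DMEM with charcoal-stripped FBS, triplicate wells. Transfected with 2 µg pCMV-GR, 6 µg pGRE-luc reporter and 1 µg β-gal control. Compound co-treated with 5 nM dexamethasone for 24 h. Luciferase/β-galactosidase ratio expressed relative to dexamethasone alone (=1).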

[2] = biological target: T2, Progesterone receptor (Homo sapiens) (UniProt P06401); experiment: Antagonist activity at progesterone receptor (unknown origin) expressed in human HepG2 cells assessed as reduction in progesterone-induced response at 1 uM by MMTV promoter-driven luciferase reporter gene assay; format: cell-based
T2 sequence (whole entry): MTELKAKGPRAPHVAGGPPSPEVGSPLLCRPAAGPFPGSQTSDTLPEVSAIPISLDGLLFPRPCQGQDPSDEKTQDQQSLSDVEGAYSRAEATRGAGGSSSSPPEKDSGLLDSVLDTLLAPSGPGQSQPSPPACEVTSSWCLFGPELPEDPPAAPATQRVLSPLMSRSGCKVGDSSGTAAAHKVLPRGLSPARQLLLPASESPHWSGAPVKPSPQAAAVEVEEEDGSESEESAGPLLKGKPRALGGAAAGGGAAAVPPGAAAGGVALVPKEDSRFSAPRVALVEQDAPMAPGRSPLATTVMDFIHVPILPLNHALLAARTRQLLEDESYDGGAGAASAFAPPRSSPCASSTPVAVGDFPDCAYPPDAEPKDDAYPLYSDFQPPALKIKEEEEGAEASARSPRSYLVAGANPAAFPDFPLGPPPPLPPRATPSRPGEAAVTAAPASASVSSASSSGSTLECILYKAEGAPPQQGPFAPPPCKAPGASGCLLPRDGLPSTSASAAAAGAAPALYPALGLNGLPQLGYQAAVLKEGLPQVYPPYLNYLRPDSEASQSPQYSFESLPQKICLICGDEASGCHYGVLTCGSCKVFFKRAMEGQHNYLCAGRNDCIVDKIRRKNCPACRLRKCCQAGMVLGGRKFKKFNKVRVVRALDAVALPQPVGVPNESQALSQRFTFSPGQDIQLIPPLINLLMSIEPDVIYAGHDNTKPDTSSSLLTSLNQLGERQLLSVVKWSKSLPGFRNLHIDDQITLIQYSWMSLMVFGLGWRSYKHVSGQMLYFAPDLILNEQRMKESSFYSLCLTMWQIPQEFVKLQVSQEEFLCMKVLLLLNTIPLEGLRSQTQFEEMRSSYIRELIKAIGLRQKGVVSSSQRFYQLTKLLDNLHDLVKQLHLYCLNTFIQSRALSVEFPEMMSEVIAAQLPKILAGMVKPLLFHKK
Procedure, shortened: (§2)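 Triplicate HepG2 wells in phenol red-free, charcoal-stripped serum medium. Cotransfected with 2 µg pCMV-PR, 6 µg pMMTV-luc and 1 µg β-gal plasmid. Compound added with 10 nM progesterone for 24 h. Lysate luminescence normalized to β-galactosidase and expressed relative to progesterone alone (=1).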

[3] = biological target: T3, Androgen receptor (Homo sapiens) (UniProt P10275); experiment: Agonist activity at androgen receptor (unknown origin) expressed in human HepG2 cells assessed as relative luciferase activity at 1 uM by MMTV promoter-driven luciferase reporter gene assay relative to untreated vehicle control; format: cell-based
T3 sequence (whole entry): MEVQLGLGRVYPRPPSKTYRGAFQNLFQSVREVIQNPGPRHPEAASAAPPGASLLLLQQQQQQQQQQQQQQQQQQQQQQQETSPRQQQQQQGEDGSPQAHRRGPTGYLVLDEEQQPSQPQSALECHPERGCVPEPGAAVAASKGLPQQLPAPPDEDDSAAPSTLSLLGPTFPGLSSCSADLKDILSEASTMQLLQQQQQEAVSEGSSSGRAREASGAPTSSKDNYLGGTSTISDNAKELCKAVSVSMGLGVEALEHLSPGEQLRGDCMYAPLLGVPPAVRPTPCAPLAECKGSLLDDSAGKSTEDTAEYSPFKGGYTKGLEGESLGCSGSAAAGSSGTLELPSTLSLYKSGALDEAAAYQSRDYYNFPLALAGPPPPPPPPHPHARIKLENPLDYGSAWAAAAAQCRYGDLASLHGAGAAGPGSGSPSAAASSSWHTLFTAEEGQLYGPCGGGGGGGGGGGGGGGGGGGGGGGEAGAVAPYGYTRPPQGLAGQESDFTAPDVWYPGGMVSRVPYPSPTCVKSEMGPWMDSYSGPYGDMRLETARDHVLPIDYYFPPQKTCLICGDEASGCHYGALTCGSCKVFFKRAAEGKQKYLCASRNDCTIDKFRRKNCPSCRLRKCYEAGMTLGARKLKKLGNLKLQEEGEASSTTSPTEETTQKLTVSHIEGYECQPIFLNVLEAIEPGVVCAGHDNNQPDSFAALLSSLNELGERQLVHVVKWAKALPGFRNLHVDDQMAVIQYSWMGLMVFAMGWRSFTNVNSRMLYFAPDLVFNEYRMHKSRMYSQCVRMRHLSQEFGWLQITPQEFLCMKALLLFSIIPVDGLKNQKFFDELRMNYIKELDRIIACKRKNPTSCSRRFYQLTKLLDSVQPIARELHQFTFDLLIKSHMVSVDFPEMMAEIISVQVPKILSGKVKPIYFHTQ
Procedure, shortened: (§3)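 HepG2 in phenol red-free DMEM with 10% charcoal-stripped FBS, plated in triplicate at 1 × 10^5 cells/well. After 24 h, transfected with 2 µg wild-type AR expression plasmid (pCMV-AR), 6 µg pMMTV-luc reporter and 1 µg β-galactosidase plasmid. Treated 24 h, then lysed. Luciferase normalized to β-gal and expressed relative to DMSO vehicle (=1).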

[4] = biological target: T2, Progesterone receptor (Homo sapiens); experiment: Agonist activity at progesterone receptor (unknown origin) expressed in human HepG2 cells assessed as relative luciferase activity at 20 uM by MMTV promoter-driven luciferase reporter gene assay relative to progesterone; format: cell-based
[5] = biological target: T3, Androgen receptor (Homo sapiens); experiment: Agonist activity at androgen receptor (unknown origin) expressed in human HepG2 cells assessed as relative luciferase activity at 100 nM by MMTV promoter-driven luciferase reporter gene assay relative to untreated vehicle control; format: cell-based; procedure, shortened: as §3
[6] = biological target: T2, Progesterone receptor (Homo sapiens); experiment: Antagonist activity at progesterone receptor (unknown origin) expressed in human HepG2 cells assessed as reduction in progesterone-induced response at 100 nM by MMTV promoter-driven luciferase reporter gene assay; format: cell-based; procedure, shortened: as §2
[7] = tested on: HepG2; experiment: Cytotoxicity against human HepG2 cells; format: cell-based
[8] = biological target: T1, Glucocorticoid receptor (Homo sapiens); experiment: Agonist activity at glucocorticoid receptor (unknown origin) expressed in human HepG2 cells assessed as relative luciferase activity at 20 uM by GRE promoter-driven luciferase reporter gene assay relative to dexamethasone
[9] = biological target: T1, Glucocorticoid receptor (Homo sapiens); experiment: Antagonist activity at glucocorticoid receptor (unknown origin) expressed in human HepG2 cells assessed as reduction in dexamethasone-induced response at 10 uM by MMTV promoter-driven luciferase reporter gene assay; format: cell-based; conditions: in the assay text read “GRE promoter-driven” for “MMTV promoter-driven”; procedure, shortened: as §1
[10] = biological target: T1, Glucocorticoid receptor (Homo sapiens); experiment: Antagonist activity at glucocorticoid receptor (unknown origin) expressed in human HepG2 cells assessed as reduction in dexamethasone-induced response at 100 nM by MMTV promoter-driven luciferase reporter gene assay; format: cell-based; conditions: in the assay text read “GRE promoter-driven” for “MMTV promoter-driven”; procedure, shortened: as §1
[11] = biological target: T2, Progesterone receptor (Homo sapiens); experiment: Antagonist activity at progesterone receptor (unknown origin) expressed in human HepG2 cells assessed as reduction in progesterone-induced response at 10 uM by MMTV promoter-driven luciferase reporter gene assay; format: cell-based; procedure, shortened: as §2

Row | Activity (% of dexamethasone control) [1] [%] | Activity (% of progesterone control) [2] [%] | Activity [3] | Activity [4] | Activity [5] | inhibition [6] | Activity [8] | Activity (% of dexamethasone control) [9] [%] | inhibition [10] | Activity (% of progesterone control) [11] [%] | SMILES | Activity [7]
1 | 56 | 71 | inactive | inactive | inactive | inactive | inactive | 30 | inactive | 64 | CC(=O)O[C@@H](C[C@@H](C)C1=C2[C@H](O)[C@H](O)[C@H]3[C@@]4(C)CCC(=O)C(C)(C)[C@@H]4CC[C@]3(C)[C@@]2(C)CC1=O)[C@H]1OC1(C)C | Non-toxic
2 | 56 | 82 | inactive | inactive | inactive | Active | inactive | 39 | Active | 66 | CC(=O)O[C@@H](C[C@@H](C)C1=C2C[C@H](O)[C@H]3[C@@]4(C)CCC(=O)C(C)(C)[C@@H]4CC[C@]3(C)[C@@]2(C)CC1)[C@@H](O)C(C)(C)O | Non-toxic
3 |  |  |  |  |  |  |  |  |  |  | C[C@H](C[C@H](O)[C@H]1OC1(C)C)C1=C2C[C@H](O)[C@H]3[C@@]4(C)CCC(=O)C(C)(C)[C@@H]4CC[C@]3(C)[C@@]2(C)CC1 [ALISOL B] | Toxic
